High-throughput results as filed in PubChem.
Myeloid diff MLP – compounds promoting myeloid differentiation. ER-HoxA9 myeloid progenitors, lysozyme-GFP differentiation, flow cytometry. calls only at 10 µM. 360,000 tested, 1% active. AID 624256;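 active = normalized GFP-positive differentiation at or above the plate's own cutoff, the solvent-only control mean plus 3 SD; inconclusive = no clear call, values can overlap the other calls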;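 note: cells exposed to compound for four days before flow analysis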
VLA-4 inh – inhibition in a human VLA-4 binding assay; P13612; VLA-4 expressing cells, ligand binding flow cytometry; inhibition, % (about 7 µM as worked out from the volumes in the protocol); 330,000 tested, 0.2% active; in the data active = inhibition above about 50%
Target sequence (P13612 whole entry, looked up): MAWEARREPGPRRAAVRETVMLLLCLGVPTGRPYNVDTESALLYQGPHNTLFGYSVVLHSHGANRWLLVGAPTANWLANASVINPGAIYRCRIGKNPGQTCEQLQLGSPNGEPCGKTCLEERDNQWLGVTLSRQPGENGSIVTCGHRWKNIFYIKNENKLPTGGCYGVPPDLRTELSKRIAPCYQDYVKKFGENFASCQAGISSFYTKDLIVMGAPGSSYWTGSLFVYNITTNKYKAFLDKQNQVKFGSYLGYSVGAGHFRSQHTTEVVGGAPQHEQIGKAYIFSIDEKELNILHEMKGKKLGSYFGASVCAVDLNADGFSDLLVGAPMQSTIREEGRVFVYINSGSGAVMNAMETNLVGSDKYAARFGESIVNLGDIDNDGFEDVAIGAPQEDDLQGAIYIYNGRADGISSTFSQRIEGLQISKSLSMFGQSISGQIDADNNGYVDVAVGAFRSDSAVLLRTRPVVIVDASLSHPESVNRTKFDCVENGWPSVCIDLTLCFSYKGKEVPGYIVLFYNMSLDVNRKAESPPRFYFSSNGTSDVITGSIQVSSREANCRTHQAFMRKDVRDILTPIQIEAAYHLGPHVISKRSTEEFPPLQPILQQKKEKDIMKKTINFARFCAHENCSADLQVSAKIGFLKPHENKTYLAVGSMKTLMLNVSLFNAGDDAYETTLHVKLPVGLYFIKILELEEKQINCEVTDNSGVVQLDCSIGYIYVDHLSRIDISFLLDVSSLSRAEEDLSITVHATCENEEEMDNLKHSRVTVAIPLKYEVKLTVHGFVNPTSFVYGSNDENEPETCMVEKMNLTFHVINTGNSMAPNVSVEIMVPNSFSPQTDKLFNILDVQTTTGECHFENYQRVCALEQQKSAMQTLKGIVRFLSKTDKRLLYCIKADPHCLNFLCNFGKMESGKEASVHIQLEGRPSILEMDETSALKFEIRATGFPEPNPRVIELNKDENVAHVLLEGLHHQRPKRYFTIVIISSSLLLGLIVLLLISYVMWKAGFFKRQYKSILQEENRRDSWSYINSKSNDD
Platelet DG rel – modulates dense granule release in human platelets; human platelet-rich plasma, SFLLRN dense granule ATP release, luminescence; inhibition, %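 (compounds screened at 7.5 µM in platelet-rich plasma)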; 300,000 tested, 0.22% active;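 active = mean replicate score, as percent of positive control, at or above 50; inconclusive = mean below 50 but at least one replicate at or above 50; inactive = mean and every replicate below 50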
SENP1 inh – blocks the human SENP1 SUMO protease catalytic domain. Q9P0U3. recombinant SENP1 catalytic domain, CyPet-SUMO1-YPet FRET cleavage. inhibition, % at 10 µM. 360,000 tested, 0.21% active. AID 624204;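 active = inhibition at least 30% at 10 µM, raw YFP signal under a set limit, fluorescence ratio 0.5 to 1.5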;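 note: 0% = enzyme with DMSO and 100% = no enzyme wells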
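material = recombinant human SENP1 catalytic domain, His6-tagged | quantity = 20 pM enzyme | reagent = 25 nM SUMO1 FRET substrate | compound dosing = 10 µM single point, 0.5% DMSO | timing = 50 min enzyme reaction, room temperature, light-protected | detection = FRET, CFP and YFP emission | control set = no-enzyme low, enzyme-DMSO high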
* hit, by the source's call; i = inactive; ? = inconclusive; · = no result shown; + = active, no number. Most compounds without a hit are left out; they make up all but 1.5% or so of the library.

SMILES	Myeloid diff MLP	VLA-4 inh	Platelet DG rel	SENP1 inh
CC(=O)c1cccc(OCC(=O)N2CCN(c3ccc(C(F)(F)F)cn3)CC2)c1	i	1	1	-1
CCCCn1cnc2c(c(-c3ccccc3)c(-c3ccccc3)n2Cc2ccco2)c1=N	i	6	2	0
O=c1c(C(c2ccc(F)cc2)c2c(O)nc3n(c2=O)CCS3)c(O)nc2n1CCS2	i	-1	-1	0
COc1ccccc1NS(=O)(=O)c1cc([N+](=O)[O-])ccc1N/N=C/c1sc(N2CCOCC2)nc1-c1ccccc1	+	i	27	-26
COc1cc2c(C#N)c(N3CCc4ccccc4C3)nc(N)c2c(N)n1	+	5	2	-25
Cc1ccc(NC(=S)NC(=O)C2CCC2)cc1C	i	-8	11	1
Oc1ccc(C[C@@H]2CNCCN2CCc2cc(C(F)(F)F)cc(C(F)(F)F)c2)cc1	+	10	0	2
O=C1C=CC2(C=C1)O[C@H](Cc1ccccc1)[C@@H](Cc1ccccc1)O2	+	·	·	3
O=C(/C=C/c1ccc(Cl)cc1)Nc1nccs1	+	·	8	1
CC1CN(C(=O)c2cccc(S(=O)(=O)N3CCN(c4ccccc4)CC3)c2)CC(C)O1 (stereo not given)	i	13	·	0
CN1CCCN(C(=O)c2cc(=O)[nH]c3ccccc23)c2nc3ccccc3nc21	i	1	0	-46
COc1ccc(-c2cc(=O)c3ccc(O)cc3o2)cc1OC	i	·	·	-4
COc1ccc(-c2ccc(/C=N/NC(=O)c3cccnc3)o2)c([N+](=O)[O-])c1	+	·	1	-26
CC[n+]1c(/C=C/Nc2ccccc2)oc2ccccc21	+	-246	0	-17
Cn1c(C(=O)N2CCCC2)cc2c(=O)n(C)c3ccccc3c21	i	·	·	2
CC(=O)Oc1ccc(-c2nc(-c3cccnc3)no2)cc1	i	1	79*	0
CCOC(=O)c1sc(NC(=O)c2sccc2C)cc1C	i	21	62*	2
CCCN1CCc2c(sc(NC(=S)NC(=O)c3ccccc3)c2C#N)C1	+	-141	0	-37
Cc1ccc(-c2nc(N/N=C/c3ccncc3)c3ccccc3n2)cc1	?	20	109*	-2
CSCC[C@H](NC(=O)OC(C)(C)C)C(=O)NCC1CCC(C(=O)N[C@@H](Cc2ccccc2)C(=O)O)CC1 (stereo not given in full)	+	6	10	1
COc1cc([C@@H]2[C@H]3CNCC=C3C(C#N)=C(N)C2(C#N)C#N)ccc1OC(C)C	+	-56	4	-22
CCOC(=O)N1CCN(Cc2nc3c(c(=O)n(C)c(=O)n3C)n2Cc2cccc3ccccc23)CC1	i	-4	73*	3
COc1cc(-c2ccc3oc(-c4ccsc4)cc3c2)cc(OC)c1OC	i	-20	-3	-1
COC(=O)C1CCN(C(=O)COC(=O)CNC(=O)c2ccc(Cl)cc2Cl)CC1	i	10	·	0
C[C@]12c3[nH]c4cc(-c5ccco5)ccc4c3CCN1C(=O)[C@@H](CC(=O)NCCN1CCOCC1)C[C@@H]2C(=O)N1CCOCC1	+	·	·	-2
SMILES	Myeloid diff MLP	VLA-4 inh	Platelet DG rel	SENP1 inh
O=C(O)CC1Cc2ccccc2C1C(=O)O (stereo not given)	i	·	·	1
Cc1ccc(C)c2[nH]c(=O)c(CN(Cc3ccco3)S(=O)(=O)c3ccc4c(c3)OCCO4)cc12	+	15	0	-1
Cc1cc(=O)[nH]c(SCC(=O)Nc2nonc2C)n1	i	-9	1	1
CC(NS(C)(=O)=O)C(c1cccs1)N1CCN(Cc2ccccc2)CC1 (stereo not given)	i	0	65*	-3
COc1ccc2oc(C(=O)OCC(=O)c3ccc4c(c3)OCCO4)c(C)c2c1	+	15	0	0
Cc1cc(C)n(-c2nc(NC(C)(C)C)nc(NC(C)(C)C)n2)n1	i	4	4	0
COc1ccc(C2=NS(=O)(=O)N(C)C(C(=O)N3CCc4ccccc4C3)=C2)cc1OC	+	17	-3	-12
O=C(NCc1ccco1)C1CCN(C(=O)c2cc3sccc3n2Cc2ccc(F)cc2)CC1	i	18	3	-2
O=C(CCl)Nc1ccccc1C(=O)Nc1ccc2c(c1)OCO2	i	4	55*	0
C/C(=N\NC(=O)c1ccccc1NC(=O)c1ccc(Cl)cc1)c1ccncc1	i	-8	96*	1
COc1ccc2c(/C=C/c3cc[n+](C)cc3)c[nH]c2c1	+	i	6	19
CCCCCOC(=O)C1C2C=CC3(CN(c4ccccc4C)C(=O)C13)O2 (stereo not given)	+	-4	0	-1
CC(C)N1CC(O)=C(c2nc3ccccc3[nH]2)C1=N	i	-11	4	-3
Cc1c2ccncc2cc2c1[nH]c1ccccc12	?	·	·	-79
Cc1ccc(-c2nnn(CC(=O)N(CC(=O)NC3CCCC3)c3cnc4ccccc4c3)n2)o1	+	17	0	-7
CCOc1ccc(-c2c(C)sc3nc[nH]c(=O)c23)cc1	i	10	5	-17
O=C(COC(=O)CNC(=O)C1CCCCC1)Nc1ccccc1Cl	i	0	·	1
Cn1c(SCC(=O)c2ccccc2)nnc1C1CC1	i	-10	0	2
CC1CNC(=S)N(c2ccccc2)C1=O (stereo not given)	i	·	·	3
COc1ccccc1-n1c(SCC(=O)Nc2cccc(C)c2)nc2c(c1=O)SCC2	+	-9	-25	-6
C#CCOCCOCCOCCNc1nc(N2CCOCC2)nc(N2CCN(C(=O)CCCCCCCCCCNC(=O)[C@@H]([C@H](C)CC)n3cc(CCCCCN)nn3)CC2)n1	+	1	·	2
CCc1nnc(NS(=O)(=O)c2ccc(NC(=S)NC(=O)c3ccc(F)cc3)cc2)s1	i	3	-6	3
CCCCn1c(N)c(N(Cc2ccccc2OC)C(=O)C(C)Oc2ccc(F)cc2)c(=O)[nH]c1=O (stereo not given)	i	1	-2	0
Cc1ccc(C2=NN(S(C)(=O)=O)C(c3ccc4c(c3)OCO4)C2)cc1 (stereo not given)	+	i	19	-9
CCC(CO)NCC(O)COCc1ccc2c(c1)OCO2 (stereo not given)	i	-2	8	0
CN(C)CCNC(=O)c1sc2nc(-c3ccccc3)cc(C(F)(F)F)c2c1N	+	-97	0	19
CCc1cc(/C(Cc2ccccn2)=N\O)c(O)cc1O	+	-3	12	2
Cc1cc(C(C)(C)C)cc(C)c1C[n+]1ccc2ccccc2c1	+	-1	5	1
